Experimental data taken from ChEMBL document CHEMBL1155875, “Optimization of the central heterocycle of alpha-ketoheterocycle inhibitors of fatty acid amide hydrolase” (J Med Chem, 2008).

Columns and labels:
[1] = molecular target: T1, Fatty-acid amide hydrolase 1 (Rattus norvegicus, UniProt P97612); assay: Inhibition of rat FAAH expressed in Escherichia coli
T1 sequence (P97612 whole entry): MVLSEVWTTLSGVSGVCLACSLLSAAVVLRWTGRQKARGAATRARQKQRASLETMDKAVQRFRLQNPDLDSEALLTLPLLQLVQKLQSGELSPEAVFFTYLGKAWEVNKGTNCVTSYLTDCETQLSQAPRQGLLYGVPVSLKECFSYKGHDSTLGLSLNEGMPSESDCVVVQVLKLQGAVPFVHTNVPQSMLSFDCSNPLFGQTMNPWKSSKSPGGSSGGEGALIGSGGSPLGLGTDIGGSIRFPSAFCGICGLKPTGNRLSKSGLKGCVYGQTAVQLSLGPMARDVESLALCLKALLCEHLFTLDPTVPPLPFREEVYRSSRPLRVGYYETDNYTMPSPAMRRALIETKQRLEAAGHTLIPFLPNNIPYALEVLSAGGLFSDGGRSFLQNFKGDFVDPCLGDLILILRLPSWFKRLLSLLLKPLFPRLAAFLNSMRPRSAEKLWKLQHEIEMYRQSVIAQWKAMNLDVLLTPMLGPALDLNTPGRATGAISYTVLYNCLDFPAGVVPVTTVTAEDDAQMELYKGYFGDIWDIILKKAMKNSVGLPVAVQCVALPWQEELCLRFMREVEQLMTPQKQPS

[2] = molecular target: T1, Fatty-acid amide hydrolase 1; assay: Inhibition of rat FAAH expressed in Escherichia coli at pH 9.0
[3] = Selectivity ratio of IC50 for TGH over IC50 for rat FAAH expressed in Escherichia coli
[4] = molecular target: T2, Neutral cholesterol ester hydrolase 1 (Homo sapiens, UniProt Q6PIU2); assay: Inhibition of KIAA1363 hydrolase
T2 sequence (Q6PIU2 whole entry): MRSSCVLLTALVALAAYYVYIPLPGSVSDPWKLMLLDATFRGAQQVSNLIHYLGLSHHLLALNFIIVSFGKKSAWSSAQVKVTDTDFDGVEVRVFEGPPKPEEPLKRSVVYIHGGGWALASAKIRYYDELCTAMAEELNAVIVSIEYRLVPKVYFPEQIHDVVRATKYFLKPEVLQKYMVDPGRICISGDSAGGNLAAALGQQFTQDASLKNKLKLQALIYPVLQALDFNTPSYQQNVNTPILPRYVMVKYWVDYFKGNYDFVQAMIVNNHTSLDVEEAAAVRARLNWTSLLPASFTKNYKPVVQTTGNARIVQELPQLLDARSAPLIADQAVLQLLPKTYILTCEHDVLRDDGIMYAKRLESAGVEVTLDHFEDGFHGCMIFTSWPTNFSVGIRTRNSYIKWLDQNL

Liver carboxylesterase 1 = molecular target: T3, Liver carboxylesterase 1 (Homo sapiens, UniProt P23141); assay: Inhibition of TGH
T3 sequence (P23141 whole entry): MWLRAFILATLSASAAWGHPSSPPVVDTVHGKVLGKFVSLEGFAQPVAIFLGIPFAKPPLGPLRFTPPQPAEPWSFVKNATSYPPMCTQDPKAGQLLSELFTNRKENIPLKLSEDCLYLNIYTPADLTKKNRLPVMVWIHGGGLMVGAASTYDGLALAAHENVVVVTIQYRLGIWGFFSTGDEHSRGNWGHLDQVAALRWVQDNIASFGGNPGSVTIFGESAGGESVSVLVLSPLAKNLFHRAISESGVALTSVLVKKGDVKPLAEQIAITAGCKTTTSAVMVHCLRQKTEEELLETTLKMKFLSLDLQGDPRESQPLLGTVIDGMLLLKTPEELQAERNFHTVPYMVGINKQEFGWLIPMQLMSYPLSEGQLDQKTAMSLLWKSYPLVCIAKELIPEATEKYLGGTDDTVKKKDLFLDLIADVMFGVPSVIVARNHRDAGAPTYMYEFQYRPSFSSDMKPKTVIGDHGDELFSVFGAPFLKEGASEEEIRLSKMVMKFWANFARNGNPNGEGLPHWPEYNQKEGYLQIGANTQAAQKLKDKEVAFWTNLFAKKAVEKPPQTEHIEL
Procedure, shortened: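 Measured in a proteome-wide selectivity screen that globally profiles mammalian serine hydrolases, with TGH among the enzymes detected. Values are reported as IC50 from this screen rather than as Ki from substrate hydrolysis assays.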

O=C(CCCCCCc1ccccc1)c1nnn[nH]1
IC50 [1]: 600 nM | Ki [2]: > 1000 nM | Ratio IC50 [3]: 0.13 | IC50 [4]: 60000 nM | IC50 (Liver carboxylesterase 1): 80 nM
